Measurements taken from ChEMBL document CHEMBL2163267, “Novel N-linked aminopiperidine inhibitors of bacterial topoisomerase type II with reduced pK(a): antibacterial agents with an improved safety profile” (J Med Chem, 2012).
In brackets after ≈: the same amount, converted by molar mass.

How the values were obtained:
[1] = test system: Staphylococcus aureus; assay: Antibacterial activity against linezolid-resistant Staphylococcus aureus ARC 3583 after 18 to 24 hrs by CLSI broth microdilution method; assay type: functional
Summary of the method: (§1)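 CLSI broth microdilution in Mueller Hinton Broth 2. Inocula prepared from blood agar plates grown at 35 °C for 18–24 h. Compound in DMSO, 2% DMSO final, 11 doubling dilutions from 64 to 0.06 μg/mL. Plates read at 620 nm.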

[2] = test system: Staphylococcus aureus; assay: Antibacterial activity against methicillin-resistant Staphylococcus aureus ARC 1692 in ABT-treated CD1 mouse neutropenic thigh infection model assessed as reduction in log10 CFU per gram of thigh at 20 mg/kg/day, ip qd starting 2 hrs post-infection measured after 24 hrs; assay type: functional; conditions: route intraperitoneal
[3] = test system: Staphylococcus aureus; assay: Antibacterial activity against methicillin-resistant Staphylococcus aureus ARC 1692 in ABT-treated CD1 mouse neutropenic thigh infection model assessed as reduction in log10 CFU per gram of thigh at 60 mg/kg/day, ip qd starting 2 hrs post-infection measured after 24 hrs; assay type: functional; conditions: route intraperitoneal
[4] = test system: Rattus norvegicus; assay: Volume of distribution in Wistar Han rat at 10 mg/kg, iv administered as infusion and po; assay type: ADME, organism-based; design: dose 10 mg/kg, route oral; conditions: in vivo
Summary of the method: (§2)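 Single iv dose (3 mg/kg bolus, or 10 mg/kg infusion, per line). Rats in groups of three, bolus via cannulated jugular vein. Male beagle dogs (n = 3), iv as 15 min infusion, sampled 0 to 24 h. Serial whole-blood samples taken at time intervals. Plasma levels measured by LC-MS/MS. Parameters estimated by non-compartmental analysis.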

[5] = Dissociation constant, pKa of the compound by pH metric assay; assay type: physicochemical
Summary of the method: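 pH-metric titration on an automated titrator, run in triplicate. Accuracy about 0.02 log units.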

[6] = test system: Escherichia coli; assay: Antibacterial activity against Escherichia coli W3110 after 18 to 24 hrs by CLSI broth microdilution method; assay type: functional
[7] = Intrinsic clearance in Wistar Han rat hepatocytes measured per 10^6 cells; assay type: ADME, cell-based, Hepatocyte; conditions: read-out: CLH
[8] = Octanol-phosphate buffer partition coefficient, log D of the compound at pH 7.4 by shake flask method; assay type: physicochemical
Summary of the method: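 Shake-flask partition between n-octanol and 10 mM phosphate buffer at pH 7.4. Shaken 1 h at 1200 rpm to reach equilibrium. Phases analysed by LC/UV, with MS for mass confirmation.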

[9] = test system: Staphylococcus aureus; assay: Antibacterial activity against vancomycin-resistant Staphylococcus aureus ARC 3186 after 18 to 24 hrs by CLSI broth microdilution method; assay type: functional; summary of the method: as §1
[10] = test system: Cavia porcellus; assay: Cardiotoxicity in iv dosed guinea pig assessed as change in MAPD90 at 67 uM total plasma concentration; assay type: toxicity, organism-based; conditions: in vivo
Summary of the method: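 Male guinea pigs anaesthetized with Nembutal, tracheotomized and mechanically ventilated. Compound given iv in two 17 min infusion periods with cardiac pacing. Monophasic action potential recorded continuously and MAPD90 taken. Blood drawn at each dose level for plasma concentration. Vehicle controls run in separate cohorts; n = 6.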

[11] = test system: Mus musculus; assay: AUC (infinity) in CD1 mouse infected with methicillin-resistant Staphylococcus aureus ARC 1692 at 60 mg/kg/day, ip; assay type: ADME, organism-based, Plasma; design: dose 60 mg/kg/day, time infinity, route intraperitoneal; conditions: in vivo
[12] = test system: Streptococcus pneumoniae; assay: Antibacterial activity against penicillin-susceptible Streptococcus pneumoniae D39 after 18 to 24 hrs by CLSI broth microdilution method; assay type: functional
[13] = Intrinsic clearance in Beagle dog hepatocytes measured per 10^6 cells; assay type: ADME, cell-based, Canis lupus familiaris, Hepatocyte; conditions: read-out: CLH
[14] = test system: Staphylococcus aureus; assay: Antibacterial activity against methicillin-susceptible Staphylococcus aureus after 18 to 24 hrs by CLSI broth microdilution method; assay type: functional
[15] = test system: Mus musculus; assay: AUC (infinity) in CD1 mouse infected with methicillin-resistant Staphylococcus aureus ARC 1692 at 40 mg/kg/day, ip; assay type: ADME, organism-based, Plasma; design: dose 40 mg/kg/day, time infinity, route intraperitoneal; conditions: in vivo
[16] = Intrinsic clearance in human hepatocytes measured per 10^6 cells; assay type: ADME, cell-based, Hepatocyte; conditions: read-out: CLH
[17] = test system: Staphylococcus aureus; assay: Antibacterial activity against hospital acquired methicillin-resistant Staphylococcus aureus ARC 1692 after 18 to 24 hrs by CLSI broth microdilution method; assay type: functional; summary of the method: as §1
[18] = Half life in Beagle dog at 10 mg/kg, iv administered as infusion and po; assay type: ADME, organism-based, Canis lupus familiaris; design: dose 10 mg/kg, route oral; conditions: in vivo
[19] = test system: Mus musculus; assay: AUC (infinity) in CD1 mouse infected with methicillin-resistant Staphylococcus aureus ARC 1692 at 20 mg/kg/day, ip; assay type: ADME, organism-based, Plasma; design: dose 20 mg/kg/day, time infinity, route intraperitoneal; conditions: in vivo
[20] = AUC in Wistar Han rat at 10 mg/kg, iv administered as infusion; assay type: ADME, organism-based; design: dose 10 mg/kg, route intravenous; conditions: plasma; summary of the method: as §2
[21] = Inhibition of Escherichia coli DNA topoisomerase 4 subunit ParC/DNA topoisomerase 4 subunit ParE ATPase activity after 24 hrs by malachite green staining-based colorimetric assay
[22] = test system: Canis familiaris; assay: Volume of distribution in Beagle dog at 10 mg/kg, iv administered as infusion and po; assay type: ADME, organism-based, Canis lupus familiaris; design: dose 10 mg/kg, route oral; conditions: in vivo; summary of the method: as §2
[23] = test system: Staphylococcus aureus; assay: Antibacterial activity against community acquired methicillin-resistant Staphylococcus aureus ARC 3189 after 18 to 24 hrs by CLSI broth microdilution method; assay type: functional; summary of the method: as §1
[24] = biological target: T1, Voltage-gated inwardly rectifying potassium channel KCNH2 (Homo sapiens, UniProt Q12809); assay: Displacement of [3H]-astemizole from human ERG expressed in HEK293 cells after 60 mins by liquid scintillation counter; assay type: cell-based
T1 sequence (Q12809 whole entry, the tested form may be a part): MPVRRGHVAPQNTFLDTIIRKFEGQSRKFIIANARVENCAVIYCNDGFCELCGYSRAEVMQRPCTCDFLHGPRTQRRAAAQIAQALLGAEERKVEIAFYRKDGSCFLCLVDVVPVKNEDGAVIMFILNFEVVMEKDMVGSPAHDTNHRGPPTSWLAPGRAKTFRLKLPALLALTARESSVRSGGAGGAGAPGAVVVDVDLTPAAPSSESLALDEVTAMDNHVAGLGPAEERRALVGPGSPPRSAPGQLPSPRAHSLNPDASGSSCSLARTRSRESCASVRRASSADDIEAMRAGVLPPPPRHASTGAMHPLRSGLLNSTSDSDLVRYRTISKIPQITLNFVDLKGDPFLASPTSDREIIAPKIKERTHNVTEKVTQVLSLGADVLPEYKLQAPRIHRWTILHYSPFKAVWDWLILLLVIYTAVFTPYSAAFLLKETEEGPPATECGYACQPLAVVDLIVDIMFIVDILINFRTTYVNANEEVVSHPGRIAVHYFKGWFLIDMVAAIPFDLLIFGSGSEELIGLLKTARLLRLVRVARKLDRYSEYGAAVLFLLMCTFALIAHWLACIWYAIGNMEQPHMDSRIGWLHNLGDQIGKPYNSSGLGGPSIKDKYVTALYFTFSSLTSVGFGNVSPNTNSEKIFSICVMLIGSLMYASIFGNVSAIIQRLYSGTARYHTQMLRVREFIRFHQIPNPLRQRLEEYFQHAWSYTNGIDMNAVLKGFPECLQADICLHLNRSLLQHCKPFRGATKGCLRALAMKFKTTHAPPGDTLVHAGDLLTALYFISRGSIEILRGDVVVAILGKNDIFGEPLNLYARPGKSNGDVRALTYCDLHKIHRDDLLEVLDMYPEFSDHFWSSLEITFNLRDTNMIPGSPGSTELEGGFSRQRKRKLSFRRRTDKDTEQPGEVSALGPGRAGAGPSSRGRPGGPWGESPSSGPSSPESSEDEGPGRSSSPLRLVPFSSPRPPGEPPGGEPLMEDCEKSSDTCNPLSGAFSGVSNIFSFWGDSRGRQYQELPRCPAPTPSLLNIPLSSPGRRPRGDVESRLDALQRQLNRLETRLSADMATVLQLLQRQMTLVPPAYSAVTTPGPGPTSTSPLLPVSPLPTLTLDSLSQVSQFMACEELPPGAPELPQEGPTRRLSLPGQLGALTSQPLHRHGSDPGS

[25] = AUC in Beagle dog at 10 mg/kg, iv administered as infusion; assay type: ADME, organism-based, Canis lupus familiaris; design: dose 10 mg/kg, route intravenous; conditions: plasma; summary of the method: as §2
[26] = Half life in Wistar Han rat at 10 mg/kg, iv administered as infusion and po; assay type: ADME, organism-based; design: dose 10 mg/kg, route oral; conditions: in vivo
[27] = Oral bioavailability in Beagle dog at 10 mg/kg; assay type: ADME, organism-based, Canis lupus familiaris; conditions: in vivo
Summary of the method: (§3)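 Bioavailability from a 10 mg/kg oral dose, by gavage in rats (groups of three) or orally in male beagle dogs (n = 3). Plasma sampled serially over time (dogs 0 to 24 h). Levels measured by LC-MS/MS and referenced to iv dosing. Parameters from non-compartmental analysis.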

[28] = Oral bioavailability in Wistar Han rat at 10 mg/kg; assay type: ADME, organism-based; conditions: in vivo; summary of the method: as §3
[29] = test system: Staphylococcus aureus; assay: Antibacterial activity against methicillin-resistant Staphylococcus aureus ARC 1692 in ABT-treated CD1 mouse neutropenic thigh infection model assessed as reduction in log10 CFU per gram of thigh at 40 mg/kg/day, ip qd starting 2 hrs post-infection measured after 24 hrs; assay type: functional; conditions: route intraperitoneal
[30] = test system: Pseudomonas aeruginosa; assay: Antibacterial activity against Pseudomonas aeruginosa PAO1 after 18 to 24 hrs by CLSI broth microdilution method; assay type: functional
[31] = Fraction unbound in human plasma at 10 uM by equilibrium dialysis method; assay type: ADME, cell-free
Summary of the method: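 Equilibrium dialysis. Compound at 10 μM in the plasma (donor) chamber against phosphate buffer, rotated at 37 °C for 16 h. Drug in the plasma and buffer samples quantified by LC-MS/MS after methanol protein precipitation with internal standard. Standard curve 10 nM to 10 μM.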

[32] = biological target: T1, Voltage-gated inwardly rectifying potassium channel KCNH2; assay: Inhibition of human ERG by Ionworks assay
[33] = test system: Mus musculus; assay: AUC (infinity) in CD1 mouse infected with methicillin-resistant Staphylococcus aureus ARC 1692 at 80 mg/kg/day, ip; assay type: ADME, organism-based, Plasma; design: dose 80 mg/kg/day, time infinity, route intraperitoneal; conditions: in vivo
[34] = test system: Staphylococcus aureus; assay: Antibacterial activity against methicillin-resistant Staphylococcus aureus ARC 1692 in ABT-treated CD1 mouse neutropenic thigh infection model assessed as reduction in log10 CFU per gram of thigh at 80 mg/kg/day, ip qd starting 2 hrs post-infection measured after 24 hrs; assay type: functional; conditions: route intraperitoneal

SMILES	MIC [1] [µg/mL]	Vd [4] [L/kg]	pKa [5]	MIC [6] [µg/mL]	hepatocyte CLint [7] [µL/min/1e6 cells]	logD [8]	MIC [9] [µg/mL]	MIC [12] [µg/mL]	hepatocyte CLint [13] [µL/min/1e6 cells]	MIC [14] [µg/mL]	AUC [15] [µg/h/mL]	hepatocyte CLint [16] [µL/min/1e6 cells]	MIC [17] [µg/mL]	half-life [18] [h]	AUC [20] [ng·h/mL]	IC50 [21] [nM]	Vd [22] [L/kg]	MIC [23] [µg/mL]	AUC [25] [ng·h/mL]	log10cfu [29]	other results
N#Cc1ccc2ccc(=O)n(CCN3CC[C@H](NCc4cc5c(cn4)OCCO5)[C@H](F)C3)c2c1	0.125 (≈ 0.27 µM)	3	7.03	4 (≈ 8.63 µM)	13	0.96	0.015 (≈ 0.0324 µM)	0.13 (≈ 0.28 µM)	4.5	0.06 (≈ 0.129 µM)	37	5.2	0.125 (≈ 0.27 µM)	3.4	3100	48	1.5	0.06 (≈ 0.129 µM)	27000	1	log10cfu [2]: 0.1; log10cfu [3]: 1.5; Activity [10]: Non-toxic; AUC [11]: 53 µg/h/mL; AUC [19]: 18 µg/h/mL; IC50 [24]: > 200000 nM; half-life [26]: 0.9 h; bioavailability [27]: 60%; bioavailability [28]: 18%; MIC [30]: > 8 µg/mL; fraction unbound at 10 µM [31]: 0.25; IC50 [32]: 233000 nM
N#Cc1ccc2ccc(=O)n(CCN3CC[C@@H](NCc4ccc5c(n4)NC(=O)CO5)[C@@H](F)C3)c2c1		3	7.28	1 (≈ 2.1 µM)	14	0.66		0.25 (≈ 0.525 µM)	8.6	0.06 (≈ 0.126 µM)		2		5.4	2500	11	1.7		25000		MIC [30]: 8 µg/mL (≈ 16.8 µM); fraction unbound at 10 µM [31]: 0.2
C[C@H]1COc2c(N3CCN(C)CC3)c(F)cc3c(=O)c(C(=O)O)cn1c23.C[C@H]1COc2c(N3CCN(C)CC3)c(F)cc3c(=O)c(C(=O)O)cn1c23.O [LEVOFLOXACIN]	> 16						16				4		0.125					8		0.3	AUC [33]: 11 µg/h/mL; log10cfu [34]: 1.4
